# An excerpt weighted towards active compounds, which were near 2.5% of everything screened.
# Platelet DG rel: modulates dense granule release in human platelets; inhibition, %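 (compounds screened at 7.5 µM in platelet-rich plasma)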; AID 1663; human platelet-rich plasma, SFLLRN dense granule ATP release, luminescence; actives 0.22% (n = 300,000);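 active = mean replicate score, as percent of positive control, at or above 50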
# TRPC4 potent: TRPC4 (mouse) allosteric potentiation; B-score at 10 µM; AID 2227; actives 0.42% (n = 310,000); HEK293 TRPC4beta/mu-opioid, DAMGO EC20, Fluo-4 Ca2+ flux; active compounds read high;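 active = B-score of calcium response area above 5 SD of library B-scores, with initial fluorescence ratio within 5 SD of library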;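 note: B-score of integrated fluorescence ratio over time as area under calcium response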
# Target sequence (Q9QUQ5 whole entry, looked up): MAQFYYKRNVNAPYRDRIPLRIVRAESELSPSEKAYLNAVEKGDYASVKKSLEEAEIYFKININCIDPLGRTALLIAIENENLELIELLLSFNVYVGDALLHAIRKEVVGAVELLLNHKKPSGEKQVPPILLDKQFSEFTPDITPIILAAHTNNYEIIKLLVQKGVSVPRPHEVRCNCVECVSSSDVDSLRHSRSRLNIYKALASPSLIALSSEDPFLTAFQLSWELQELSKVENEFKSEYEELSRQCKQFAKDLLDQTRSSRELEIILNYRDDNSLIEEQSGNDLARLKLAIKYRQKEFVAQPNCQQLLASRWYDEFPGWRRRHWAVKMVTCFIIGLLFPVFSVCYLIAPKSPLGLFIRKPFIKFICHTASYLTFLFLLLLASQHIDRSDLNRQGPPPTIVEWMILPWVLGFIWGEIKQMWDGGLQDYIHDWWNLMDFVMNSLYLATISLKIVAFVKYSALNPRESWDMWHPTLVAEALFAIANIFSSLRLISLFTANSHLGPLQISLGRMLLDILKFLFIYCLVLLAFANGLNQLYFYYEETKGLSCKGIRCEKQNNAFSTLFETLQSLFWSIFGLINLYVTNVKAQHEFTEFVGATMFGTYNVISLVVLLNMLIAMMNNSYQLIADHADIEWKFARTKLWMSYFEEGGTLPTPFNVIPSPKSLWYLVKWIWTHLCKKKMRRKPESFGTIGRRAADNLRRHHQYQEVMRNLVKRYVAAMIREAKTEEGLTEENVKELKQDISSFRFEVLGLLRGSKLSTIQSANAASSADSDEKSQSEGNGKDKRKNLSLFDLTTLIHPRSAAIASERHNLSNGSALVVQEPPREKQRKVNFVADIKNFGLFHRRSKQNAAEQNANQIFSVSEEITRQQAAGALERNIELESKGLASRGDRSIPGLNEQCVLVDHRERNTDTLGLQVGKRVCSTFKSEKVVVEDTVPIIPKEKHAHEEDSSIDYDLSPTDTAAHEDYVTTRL
# TRPC6 activator: mouse TRPC6 channel activation | Q61143 | HEK293-TRPC6 membrane potential dye fluorescence; active compounds read high | B-score at 10 µM | actives 0.13% (n = 310,000) | AID 2550;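 active = B-score of the integrated fluorescence ratio above library mean plus 3 SD, and starting fluorescence ratio within library mean plus 5 SD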;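 note: higher score means more depolarization so channel activation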
# TRPC6 inhibitor: inhibitors of mouse TRPC6 channel; B-score at 10 µM; actives 1.1% (n = 310,000); HEK293-TRPC6, membrane potential dye, ACh-evoked depolarization; active compounds read low; AID 2553; Q61143;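 active = B-score under library mean minus 3 SD, initial fluorescence not abnormally high, positive integrated signal ratio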;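 note: B-score derived from integrated fluorescence ratio over the kinetic read; more negative B-score means stronger inhibition of depolarization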
# TRPC4 act: TRPC4 (mouse) channel activation. actives 0.49% (n = 310,000). AID 2237. Q9QUQ5. B-score at 10 µM. HEK293 TRPC4beta/mu-opioid, Fluo4 calcium fluorescence; active compounds read high;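 active = B-score above 5 SD of library B-scores, and initial fluorescence ratio not above library mean plus 5 SD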;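 note: positive B-score marks a calcium rise read as TRPC4 activation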
#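 System – HEK293 cells stably co-expressing mouse TRPC4beta and mu-opioid receptor · Signal – Fluo4 calcium-sensitive dye fluorescence, kinetic, 1 Hz baseline · Benchmarks – buffer (low) and maximal DAMGO (high) · Read-out – B score of integrated fluorescence ratio per well · Incubation – dye loading 45 min room temperature, 110 s kinetic read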
# TRPC4 inh: inhibitors of mouse TRPC4 channel; actives 0.39% (n = 300,000); B-score at 10 µM; Q9QUQ5; HEK293 TRPC4beta/mu-opioid, DAMGO-evoked Fluo4 calcium flux; active compounds read low;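 active = B-score over 3 SD under the library average, no early fluorescence shift, positive overall ratio signal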
#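 Assay system – HEK293 line stably carrying TRPC4beta and mu-opioid receptor · Doses – single dose · Detection – Fluo4 calcium-dye fluorescence, kinetic read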
# TRPC4 spec 2: second selectivity test of TRPC6 inhibitors: effect on mouse TRPC4; actives 42% (n = 920); shares compounds with TRPC6 inhibitor; inhibition, % at 10 µM; HEK293 TRPC4/MOR, membrane potential dye fluorescence; channel activated by saturating DAMGO dose;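 active = compounds whose fluorescence signal differed from control wells by over 3 SD, either direction, in both duplicate plates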
# TRPC4 spec: tests whether TRPC6 inhibitors also affect mouse TRPC4 | shares compounds with TRPC6 inhibitor | activity change, negative = inhibition, % at 10 µM | actives 61% (n = 920) | HEK293 TRPC4/mu-opioid, membrane potential fluorescence;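 active = rise or fall in signal beyond 3 SD of buffer-only wells in both replicate plates, either sign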;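 note: integrated kinetic ratio of fluorescence range over baseline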
# HEK293 MPD ctr 2-1: parental HEK293 nonspecific activity of TRPC6 inhibitors, second screen; AID 2779; signal change vs control, % at 10 µM; actives 31% (n = 920); parental HEK293 membrane potential dye fluorescence; maximal acetylcholine challenge after compound addition; shares compounds with TRPC6 inhibitor;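 active = membrane potential signal moving either way by over 3 SD of the maximum-effect control, in both duplicate plates, meaning non-specific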
# HEK293 MPD ctr-1: parental HEK293 nonspecific activity of TRPC6 inhibitors; shares compounds with TRPC6 inhibitor; parental HEK293 membrane potential dye fluorescence; AID 2780; membrane potential signal change, % at 10 µM; actives 60% (n = 920);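 active = membrane potential signal shifting up or down by more than 3 SD of buffer-only wells, on both duplicate plates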
# HEK293 MPD ctr-2: checks TRPC6 modulator effects in parental HEK293 cells. membrane potential dye fluorescence. shares compounds with TRPC6 inhibitor. actives 51% (n = 2,400). membrane potential signal change, % at 10 µM. AID 488924;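 active = membrane potential signal moves up or down beyond 5 SD from buffer-only wells, on both duplicate plates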
# HEK293 MPD ctr 2-2: second check of TRPC6 modulator effects in parental HEK293 cells | actives 14% (n = 2,400) | shares compounds with TRPC6 inhibitor | membrane potential dye fluorescence; after compound, maximal acetylcholine stimulation | inhibition, % at 10 µM | AID 488926;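 active = membrane potential signal drops by more than 5 SD from the mean control signal, in both duplicate plates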;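 note: plate controls were acetylcholine ECmax control wells for no effect and buffer only wells for full effect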
# TRPC4/MOR mod: selectivity of TRPC6 modulators against mouse TRPC4. HEK293 TRPC4/mu-opioid, membrane potential fluorescence. percent change from control (negative = decrease, positive = increase), % at 10 µM. shares compounds with TRPC6 inhibitor. actives 69% (n = 2,400);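 active = membrane potential signal moved up or down beyond 5 SD of buffer control wells, in both duplicate plates, actives on both sides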;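 note: plate controls were assay buffer wells for no effect and DAMGO maximal-effect wells for full effect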
# TRPC4 ctr inh 2: second selectivity test of TRPC6 modulators against mouse TRPC4. actives 55% (n = 2,400). AID 488928. inhibition, % at 10 µM. HEK293 TRPC4/mu-opioid, membrane potential dye fluorescence; stimulated with maximal-effect DAMGO. shares compounds with TRPC6 inhibitor;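 active = drop in membrane potential signal beyond 5 SD of the control wells in both duplicate plates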;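 note: TRPC4 counter screen for TRPC6 hits run under conditions tuned for TRPC6 not TRPC4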
# TRPC6 inh conf: mouse TRPC6 inhibitor confirmation | shares compounds with TRPC6 inhibitor | HEK293-TRPC6, membrane potential dye, ACh-evoked depolarization | inhibition, % at 10 µM | actives 43% (n = 3,300);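 active = fluorescence ratio falls more than 5 SD below the full-stimulation control mean, in both duplicate runs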;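 note: integrated fluorescence ratio of peak minus minimum over baseline after agonist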
# TRPC6 act conf: mouse TRPC6 activator confirmation; shares compounds with TRPC6 inhibitor; HEK293-TRPC6 membrane potential dye fluorescence, FDSS; activation, % at 10 µM; actives 11% (n = 2,800);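 active = ratio signal rise beyond 5 SD above unstimulated control wells' mean, seen in both duplicate runs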;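 note: plate controls were buffer EC0 wells for no effect and acetylcholine ECmax response for full effect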
# Numbers without * were called inactive; i = inactive; x = no result given; + = active, no number.
SMILES,Platelet DG rel,TRPC4 potent,TRPC6 activator,TRPC6 inhibitor,TRPC4 act,TRPC4 inh,HEK293 MPD ctr-2,HEK293 MPD ctr 2-2,TRPC4/MOR mod,TRPC4 ctr inh 2,TRPC6 inh conf,TRPC6 act conf,others
N=c1c2c3c(sc2ncn1CCCO)CCCC3,-3,i,i,i,i,i,x,x,x,x,x,x,
CC(=NCCCn1ccnc1)c1c(C)[nH]n(-c2ccc([N+](=O)[O-])cc2)c1=O,-1,i,i,-5.5*,i,i,-208%*,i,-42%*,37%*,i,i,
COC(=O)CCNC(=O)Cn1cnc2sc3c(c2c1=O)CCCC3,2,i,i,i,i,i,x,x,x,x,x,x,
O=C(COc1ccc([N+](=O)[O-])cc1)Nc1ccncc1,2,i,i,-5.2*,i,i,-134%*,i,-28%*,32%*,37%*,i,
O=C(CCCSc1nc2ccccc2[nH]1)NC(c1ccccc1)c1ccccc1,1,i,i,i,i,i,x,x,x,x,x,x,
N#C/C(=C/c1ccc(N2CCOCC2)o1)C(=O)Nc1ccccc1,32,i,50*,i,i,i,+,+,134%*,i,x,322%*,
O=C(NNC1=C(C(=O)C(F)(F)F)CCC1)c1ccccc1O,-24,i,i,-5.2*,i,i,i,i,i,i,38%*,i,
CCOC(=O)N1CCN(S(=O)(=O)c2cc(Br)cnc2N)CC1,-2,i,i,-7.2*,i,i,x,x,x,x,i,i,TRPC4 spec 2=i;TRPC4 spec=i;HEK293 MPD ctr 2-1=i;HEK293 MPD ctr-1=i
CCOC(=O)C1(C)/C(=N/Nc2ccccc2OC)C(=O)C(=O)N1c1ccccc1 (stereo unspecified),-1,i,i,-8.1*,i,i,-226%*,i,-40%*,68%*,44%*,i,
COCCN(C(=O)CCC(=O)Nc1ccccn1)C(C(=O)NC(C)C)c1ccc(C)cc1 (stereo unspecified),-6,i,i,i,i,i,x,x,x,x,x,x,
Cc1cc(C(=O)N/N=C/c2ccc3c(c2)OCO3)c(C)o1,12,i,i,i,i,i,x,x,x,x,x,x,
Cc1ccc(C[n+]2cc(-c3ccc(Cl)cc3)n3c2CCC3)cc1,x,i,i,-5.6*,i,-7*,-96%*,i,-18%*,30%*,i,i,
COc1ccc(C(=O)Nc2nnc(Cc3ccccc3)s2)c(OC)c1,2,i,i,i,i,i,x,x,x,x,x,x,
Cc1ccc(S(=O)(=O)/N=C2\C=C(Nc3cccc(C(=O)O)c3)C(=O)c3ccccc32)cc1,4,i,i,i,i,i,x,x,x,x,x,x,
CCOC(=O)C1(Cc2cccc(F)c2)CCN(CC2CC2)CC1,28,i,i,i,i,i,x,x,x,x,x,x,
Cn1c(NCc2c[nH]c3ccccc23)nc2ccccc21,6,i,i,-6.7*,i,-5*,x,x,x,x,i,i,TRPC4 spec 2=48%*;TRPC4 spec=-12%*;HEK293 MPD ctr 2-1=i;HEK293 MPD ctr-1=-214%*
Cc1cc(C(=O)N(C)CC(=O)Nc2cccc(F)c2)no1,7,i,i,i,i,i,x,x,x,x,x,x,
Cc1ccc2cc(CN(CCN3CCOCC3)Cc3nnnn3Cc3ccco3)c(=O)[nH]c2c1C,18,i,i,i,i,i,x,x,x,x,x,x,
COCCC(=O)N1CCCC(CCC(=O)NCc2ccc(F)c(F)c2)C1 (stereo unspecified),0,i,i,i,i,i,x,x,x,x,x,x,
CC1Cc2ccccc2N1S(=O)(=O)c1cccc(C(=O)N2CCN(c3ncccn3)CC2)c1 (stereo unspecified),-1,i,21*,i,i,i,130%*,i,86%*,86%*,x,174%*,
CCN(CC(=O)Nc1ccc(OC)cc1)C(=O)c1ccccc1Sc1ccccc1C#N,x,i,i,i,i,i,x,x,x,x,x,x,
CC(C)c1ccc(C2c3[nH]c4ccccc4c3C[C@H]3C(=O)N(c4ccccc4C(=O)N4CCC(C(=O)O)CC4)C(=O)N23)cc1 (stereo partly specified),4,i,i,i,i,i,x,x,x,x,x,x,
CCN(CC)CCn1c(=N)n(CCO)c2ccccc21,4,i,i,i,i,i,x,x,x,x,x,x,
COc1cc(/C=N/NC(=O)Cn2nc([N+](=O)[O-])cc2C)cc(Br)c1OCc1ccccc1,-2,i,i,-5.1*,i,i,i,i,i,i,i,i,
Cc1cc(N(CCO)CCO)ccc1N=Nc1cc(F)ccc1F,-3,i,i,-7*,i,i,x,x,x,x,63%*,i,TRPC4 spec 2=62%*;TRPC4 spec=-22%*;HEK293 MPD ctr 2-1=i;HEK293 MPD ctr-1=-454%*
S=C(NC1CCCCC1)N1CCN(C/C=C/c2ccccc2)CC1,2,i,i,i,i,i,x,x,x,x,x,x,

# Compound activity (PubChem)
